Assay results as given in ChEMBL document CHEMBL1131287, “Design, synthesis, and biological activities of potent and selective somatostatin analogues incorporating novel peptoid residues” (J Med Chem, 1998).
pKd, pKi: −log10 of the molar value. Square brackets hold non-standard residues; d marks the D form. Peptide text beside a SMILES is read from it.

What was measured:
Format in all cases: cell-based
[1] = target: T1, Somatostatin receptor type 4 (Homo sapiens, UniProt P31391); assay: In vitro inhibition of radioligand binding to human somatostatin receptor (hsst4) expressed in CHO-K1 cells.
Method in brief: (§1)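 Membranes from CHO-K1 clones stably expressing the hsst subtype (pCMV, G418-selected), washed in 50 mM Tris-HCl. Stopped by PEI-treated GF/C filtration. Specific binding was defined against 1000 nM SRIF-14.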

[2] = target: T2, Somatostatin receptor type 3 (Homo sapiens, UniProt P32745); assay: In vitro inhibition of radioligand binding to human somatostatin receptor (hsst3) expressed in CHO cells.
Method in brief: (§2)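 Competition binding on cell or membrane homogenates in 10 mM HEPES pH 7.5 with 0.5% BSA, 5 mM MgCl2 and 5 μg/mL bacitracin, 1 h at room temperature. Nonspecific binding with 1 μM SRIF14. Gamma counting, triplicates, nonlinear regression, reported as pKD.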

[3] = target: T3, Somatostatin receptor type 5 (Homo sapiens, UniProt P35346); assay: In vitro inhibition of radioligand binding to human Somatostatin receptor type 5 expressed in CHO-K1 cells.; method in brief: as §1
[4] = target: T4, Somatostatin receptor type 2 (Homo sapiens, UniProt P30874); assay: In vitro inhibition of radioligand binding to human somatostatin receptor (hsst2) expressed in CHO-K1 cells.
Method in brief: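 hsst2 stably expressed in CHO-K1 cells; washed membranes were used. Radioligand was 0.05 nM [125I]MK-678, incubated 90 min at 25 °C in 50 mM HEPES pH 7.4 buffer with BSA, MgCl2 and protease inhibitors. Filtered on PEI-soaked GF/C filters. Specific binding was defined against 1000 nM MK-678.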

[5] = target: T3, Somatostatin receptor type 5; assay: In vitro inhibition of radioligand binding to human Somatostatin receptor type 5 expressed in CCL-39 cells.; method in brief: as §2
[6] = target: T5, Somatostatin receptor type 1 (Homo sapiens, UniProt P30872); assay: In vitro inhibition of radioligand binding to human somatostatin receptor (hsst1) expressed in hSF6 cells.; method in brief: as §2
[7] = target: T5, Somatostatin receptor type 1; assay: In vitro inhibition of radioligand binding to human somatostatin receptor (hsst1) expressed in CHO-K1 cells.; method in brief: as §1
[8] = target: T4, Somatostatin receptor type 2; assay: In vitro inhibition of radioligand binding to human somatostatin receptor (hsst2) expressed in CHO cells.; method in brief: as §2
[9] = target: T1, Somatostatin receptor type 4; assay: In vitro inhibition of radioligand binding to human somatostatin receptor (hsst4) expressed in CHO cells.; method in brief: as §2
[10] = target: T2, Somatostatin receptor type 3; assay: In vitro inhibition of radioligand binding to human somatostatin receptor (hsst3) expressed in CHO-K1 cells.; method in brief: as §1

T1 sequence (P31391 whole entry): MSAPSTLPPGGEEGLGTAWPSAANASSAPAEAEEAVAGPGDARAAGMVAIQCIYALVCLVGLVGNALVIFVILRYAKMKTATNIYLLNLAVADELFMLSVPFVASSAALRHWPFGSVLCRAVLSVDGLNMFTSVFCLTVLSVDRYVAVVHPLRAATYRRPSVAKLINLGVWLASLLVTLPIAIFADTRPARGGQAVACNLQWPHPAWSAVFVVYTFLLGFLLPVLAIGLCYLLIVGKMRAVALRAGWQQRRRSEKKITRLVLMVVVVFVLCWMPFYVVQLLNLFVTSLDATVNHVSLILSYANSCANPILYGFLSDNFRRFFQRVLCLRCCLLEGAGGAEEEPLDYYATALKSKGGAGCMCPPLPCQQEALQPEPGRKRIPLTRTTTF
T2 sequence (P32745 whole entry): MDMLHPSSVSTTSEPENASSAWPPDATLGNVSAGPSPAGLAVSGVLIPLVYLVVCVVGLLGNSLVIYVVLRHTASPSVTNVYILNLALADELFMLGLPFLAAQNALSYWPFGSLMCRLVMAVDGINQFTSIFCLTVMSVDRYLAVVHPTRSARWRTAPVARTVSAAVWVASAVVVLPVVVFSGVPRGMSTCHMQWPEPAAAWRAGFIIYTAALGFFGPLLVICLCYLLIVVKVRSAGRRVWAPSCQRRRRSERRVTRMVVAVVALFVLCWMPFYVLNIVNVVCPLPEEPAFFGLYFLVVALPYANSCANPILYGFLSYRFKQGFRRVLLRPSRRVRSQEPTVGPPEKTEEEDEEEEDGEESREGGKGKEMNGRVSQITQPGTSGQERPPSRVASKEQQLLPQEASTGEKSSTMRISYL
T3 sequence (P35346 whole entry): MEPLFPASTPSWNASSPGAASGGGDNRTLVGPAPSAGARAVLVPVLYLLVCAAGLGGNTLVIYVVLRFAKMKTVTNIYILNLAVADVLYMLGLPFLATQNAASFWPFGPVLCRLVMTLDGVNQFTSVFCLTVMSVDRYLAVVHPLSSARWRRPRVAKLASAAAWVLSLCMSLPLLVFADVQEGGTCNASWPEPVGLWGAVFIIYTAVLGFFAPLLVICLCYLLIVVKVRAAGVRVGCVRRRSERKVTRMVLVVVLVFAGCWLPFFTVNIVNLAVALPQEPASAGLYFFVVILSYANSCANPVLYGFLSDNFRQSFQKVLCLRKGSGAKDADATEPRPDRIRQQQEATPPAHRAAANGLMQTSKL
T5 sequence (P30872 whole entry): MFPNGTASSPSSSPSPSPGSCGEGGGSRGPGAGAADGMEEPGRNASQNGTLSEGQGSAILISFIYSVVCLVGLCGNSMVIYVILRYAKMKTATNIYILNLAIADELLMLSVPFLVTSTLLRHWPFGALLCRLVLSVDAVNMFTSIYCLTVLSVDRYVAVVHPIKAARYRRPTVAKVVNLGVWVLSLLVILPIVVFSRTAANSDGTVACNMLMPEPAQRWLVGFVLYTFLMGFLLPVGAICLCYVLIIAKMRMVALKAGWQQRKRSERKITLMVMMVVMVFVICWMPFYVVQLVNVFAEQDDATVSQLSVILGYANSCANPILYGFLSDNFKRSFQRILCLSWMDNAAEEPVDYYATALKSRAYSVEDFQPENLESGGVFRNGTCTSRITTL
T4 sequence (P30874 whole entry): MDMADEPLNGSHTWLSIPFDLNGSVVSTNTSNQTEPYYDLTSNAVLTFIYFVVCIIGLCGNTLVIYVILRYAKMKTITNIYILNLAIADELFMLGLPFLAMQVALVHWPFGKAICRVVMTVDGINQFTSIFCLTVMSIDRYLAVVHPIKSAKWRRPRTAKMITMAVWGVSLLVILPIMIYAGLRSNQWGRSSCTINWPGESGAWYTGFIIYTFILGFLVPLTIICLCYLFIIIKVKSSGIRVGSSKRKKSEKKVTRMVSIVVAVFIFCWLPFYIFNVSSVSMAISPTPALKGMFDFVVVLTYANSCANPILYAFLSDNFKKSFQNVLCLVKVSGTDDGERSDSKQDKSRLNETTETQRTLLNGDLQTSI

| pKi ([1]; cho-k1) | pKd ([2]; cho) | pKi ([3]; cho-k1) | pKi ([4]; cho-k1) | pKd ([5]; ccl-39) | pKd [6] | pKi ([7]; cho-k1) | pKd ([8]; cho) | pKd ([9]; cho) | pKi ([10]; cho-k1) | pKi [1] | pKd [2] | pKi [3] | pKi [4] | pKd [5] | pKi [7] | pKd [8] | pKd [9] | pKi [10] | Compound |
| --- | --- | --- | --- | --- | --- | --- | --- | --- | --- | --- | --- | --- | --- | --- | --- | --- | --- | --- | --- |
| 6.01 | 6.47 | 7.06 | 7.53 | 6.94 | 4.88 | < 6.00 | 8.21 | 5.58 | 6.10 | – | – | – | – | – | – | – | – | – | C[C@@H](O)[C@@H]1NC(=O)[C@H](CCCCN)NC(=O)[C@@H](Cc2c[nH]c3ccccc23)NC(=O)[C@H](Cc2ccccc2)NC(=O)CN([C@@H](C)c2ccccc2)C(=O)[C@H](Cc2ccccc2)NC1=O |
| < 6.00 | 6.39 | 7.47 | 8.63 | 6.54 | 5.45 | < 6.00 | 8.69 | 5.38 | 6.37 | – | – | – | – | – | – | – | – | – | C[C@H](c1ccccc1)N1CC(=O)N[C@@H](Cc2ccccc2)C(=O)N[C@H](Cc2c[nH]c3ccccc23)C(=O)N[C@@H](CCCCN)C(=O)N[C@@H]([C@@H](C)O)C(=O)N[C@@H](Cc2ccccc2)C1=O |
| < 6.00 | 6.55 | 7.00 | 8.16 | 7.16 | 5.15 | < 6.00 | 8.53 | 5.33 | 6.60 | – | – | – | – | – | – | – | – | – | C[C@@H](O)[C@@H]1NC(=O)[C@H](CCCCN)NC(=O)[C@@H](Cc2c[nH]c3ccccc23)NC(=O)[C@H](Cc2ccccc2)NC(=O)CN(Cc2ccccc2)C(=O)[C@H](Cc2ccccc2)NC1=O |
| – | – | – | – | – | 5.34 | – | – | – | – | < 6.00 | 6.28 | 7.60 | 8.29 | 8.12 | < 6.00 | 9.12 | 5.05 | 6.89 | C[C@@H](O)[C@@H]1NC(=O)[C@H](CCCCN)NC(=O)[C@@H](Cc2c[nH]c3ccccc23)NC(=O)[C@H](Cc2ccccc2)NC(=O)[C@@H]2CCCN2C(=O)[C@H](Cc2ccccc2)NC1=O (cyclo(PF[dW]KTF)) |
